The sample as a whole holds a higher share of hits than the screen did.
T cruzi HTS: inhibitors of intracellular Trypanosoma cruzi. intracellular Trypanosoma cruzi in host cells, plate reader. activity score (inhibition), % at 5.01 µM. hit rate 4.9% among 22,000; in the data active = activity score above about 55%;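 note: parasites and compound incubated about four days before reading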
INS-1E ATP HTS: preserves ATP levels in cytokine-treated INS-1E cells; INS-1E cytokine-induced death, ATP luminescence, 48 h; normalised: neutral wells 0, positive control 100; protection from cytokine-induced ATP loss, % at 10 µM; hit rate 0.1% among 20,000;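 active = mean replicate protection from cytokine-induced ATP loss at least 50% and at least 75% of replicates each reaching 50%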
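Test system: INS-1E rat cells | Quantity: 8000 cells per well | Medium: Phenol-red-free RPMI with 5% fetal bovine serum | Reagent: Cytokine cocktail of IFN-γ, TNF-α and IL-1β | Doses: One compound concentration, pin transfer | Timing: 48 h co-treatment, 10 min post-lysis read | Technique: Luminescent ATP assay (CellTiter-Glo)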
A1 apoptosis 2: compounds inhibiting A1, read as caspase activation; 24,000 tested, under 10 active; caspase activation, % (concentration not given with the values); MEF A1-2A-BIM cells, caspase-Glo luminescence, 3 h; percent of clofoctol response, DMSO zero; AID 2465; in the data active = caspase activation above about 5.9%
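Test system – A1-2A-BIM-expressing MEF cells · Input – 2500 cells/well · Medium – RPMI-1640 growth medium with 10% FBS · Compound dosing – 50 nL pinned compound · Timing – 3 h compound exposure at 37 °C · Technique – Caspase-Glo luminescence (DEVD substrate) · Evaluation – Caspase-3/7 activity from luminescence increase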
A number is an active result; n = inactive; x = no result shown.

SMILES	T cruzi HTS	INS-1E ATP HTS	A1 apoptosis 2
C[C@H]1CN([C@@H](C)CO)C(=O)c2cccc(NC(=O)Nc3ccc(F)cc3)c2O[C@@H]1CN(C)Cc1ccc(C(F)(F)F)cc1	n	n	n
Cc1ccc(S(=O)(=O)Nc2cccc3c2O[C@H](CN(C)Cc2ccc(C(=O)Nc4ccccc4N)cc2)[C@@H](C)CN([C@@H](C)CO)C3=O)cc1	n	n	n
O=C(NO)c1ccc(C(=O)N/N=C/c2ccc(OCCO)cc2)cc1	n	n	x
COc1ccc(S(=O)(=O)N(C)C[C@H]2Oc3c(NS(=O)(=O)c4ccc(C)cc4)cccc3C(=O)N([C@H](C)CO)C[C@@H]2C)cc1	n	n	n
CC(C)(C)OC(=O)N1CCC[C@H]1/C=N/NC(=O)CCCCCC(=O)Nc1ccccc1O	n	n	x
Cc1ccc(S(=O)(=O)N(C)C[C@@H]2OCCCC[C@H](C)Oc3ccc(NC(=O)Nc4ccc(C(F)(F)F)cc4)cc3C(=O)N([C@@H](C)CO)C[C@@H]2C)cc1	x	x	n
C[C@H]1CN([C@@H](C)CO)C(=O)Cc2cc(NC(=O)Nc3ccc(F)cc3)ccc2O[C@@H]1CN(C)Cc1ccc(C(F)(F)F)cc1	84	n	n
C[C@H](CO)N1C[C@H](C)[C@H](CN(C)CC2CCCCC2)Oc2ccc(NC(=O)Nc3ccc4c(c3)OCO4)cc2CC1=O	n	n	n
CCN(CC)c1ccc(/C=N/NC(=O)CCCCCCC(=O)Nc2ccccc2O)c(O)c1	66	n	n
COc1ccc(NC(=O)Nc2cccc3c2O[C@H](CN(C)Cc2ccc(C(=O)Nc4ccccc4N)cc2)[C@@H](C)CN([C@H](C)CO)C3=O)cc1	n	n	x
O=C(NO)c1cccc(C(=O)N/N=C/Cc2ccccc2)c1	n	n	n
C[C@@H]1CCCCO[C@@H](CN(C)C(=O)Nc2ccc(C(F)(F)F)cc2)[C@H](C)CN([C@@H](C)CO)C(=O)c2cc(NS(C)(=O)=O)ccc2O1	x	x	n
C[C@H]1CN([C@@H](C)CO)C(=O)Cc2cc(NC(=O)Nc3ccc(C(F)(F)F)cc3)ccc2O[C@@H]1CN(C)Cc1ccc(C(F)(F)F)cc1	69.4	n	n
C[C@@H]1CCCCO[C@@H](CN(C)Cc2ccccc2)[C@@H](C)CN([C@@H](C)CO)C(=O)c2cc(NC(=O)Nc3ccc(C(F)(F)F)cc3)ccc2O1	x	x	n
C[C@H](CO)N1C[C@H](C)[C@H](CN(C)Cc2ccc(Oc3ccccc3)cc2)Oc2c(NC(=O)Nc3ccc(C(F)(F)F)cc3)cccc2C1=O	62	n	x
C[C@H]1CN([C@@H](C)CO)C(=O)CCCn2cc(nn2)CO[C@@H]1CN(C)Cc1ccc(Oc2ccccc2)cc1	n	x	n
COc1ccc(O)c(/C=N/NC(=O)CCCCC(=O)NO)c1	n	n	x
C[C@H]1CN([C@@H](C)CO)C(=O)c2cccc(NC(=O)c3ccncc3)c2O[C@H]1CN(C)CC1CC1	n	n	n
C[C@@H]1CN([C@@H](C)CO)C(=O)c2cccc(NC(=O)c3ccncc3)c2O[C@@H]1CN(C)CC1CCCCC1	n	n	x
O=C(NO)c1ccc(C(=O)N/N=C/c2ccccc2Br)cc1	n	n	n
C[C@@H]1CN([C@@H](C)CO)C(=O)Cc2cc(NS(=O)(=O)c3ccc(F)cc3)ccc2O[C@@H]1CN(C)Cc1ccc(C(=O)Nc2ccccc2N)cc1	n	n	n
COc1ccc(NC(=O)Nc2cccc3c2O[C@H](CN(C)Cc2ccc(C(=O)Nc4ccccc4N)cc2)[C@@H](C)CN([C@@H](C)CO)C3=O)cc1	56	n	x
C[C@H](CO)N1C[C@H](C)[C@@H](CN(C)CC2CCCCC2)Oc2c(NC(=O)c3ccncc3)cccc2C1=O	56.6	n	x
COc1ccc(Br)c(/C=N/NC(=O)c2cccc(C(=O)NO)c2)c1	n	n	n
C[C@@H]1CN([C@H](C)CO)C(=O)Cc2cc(NC(=O)Nc3cccc4ccccc34)ccc2O[C@H]1CN(C)Cc1ccc(C(F)(F)F)cc1	59	n	n
SMILES	T cruzi HTS	INS-1E ATP HTS	A1 apoptosis 2
O=C(c1ccccc1)c1ccc(N2CCOCC2)cc1O	x	x	n
Cc1ccc(S(=O)(=O)Nc2ccc3c(c2)C(=O)N([C@H](C)CO)C[C@@H](C)[C@@H](CN(C)Cc2ccc(-c4ccccc4)cc2)O3)cc1	n	n	n
Cc1ccc(S(=O)(=O)Nc2ccc3c(c2)CC(=O)N([C@@H](C)CO)C[C@@H](C)[C@H](CN(C)Cc2ccc(C(F)(F)F)cc2)O3)cc1	x	x	n
C[C@@H]1CCCCO[C@H](CN(C)Cc2ccccc2)[C@@H](C)CN([C@H](C)CO)C(=O)c2cc(NC(=O)Nc3ccc(F)cc3)ccc2O1	n	n	n
C[C@@H]1CCCCO[C@@H](CN(C)C(=O)Nc2ccc(C(F)(F)F)cc2)[C@@H](C)CN([C@H](C)CO)C(=O)c2cc(NS(=O)(=O)c3ccc(Cl)cc3)ccc2O1	72.3	n	x
C[C@@H]1CN([C@@H](C)CO)C(=O)c2cccc(NC(=O)Nc3ccc(C(F)(F)F)cc3)c2O[C@@H]1CN(C)Cc1ccc(-c2ccccc2)cc1	64.9	n	x
C[C@H](CO)N1C[C@H](C)[C@H](CN(C)S(=O)(=O)c2ccc(Oc3ccccc3)cc2)OCc2cnnn2CCCC1=O	70	n	n
C[C@H]1CN([C@@H](C)CO)C(=O)c2cccc(NC(=O)Nc3ccc4c(c3)OCO4)c2O[C@H]1CN(C)Cc1ccc(C(F)(F)F)cc1	n	n	n
C[C@@H]1CN([C@H](C)CO)C(=O)Cc2cc(NC(=O)CCC(F)(F)F)ccc2O[C@@H]1CN(C)Cc1ccc(Oc2ccccc2)cc1	63	n	n
O=C(O)CCCCCC(=O)N/N=C/c1cccc(Br)c1	n	n	n
CCO/N=[N+](\[O-])N1CCCC1	x	x	n
O=C1O[C@@H](c2ccccc2)[C@@H](c2ccccc2)N2[C@@H](c3ccccc3OCCO)[C@]3(C(=O)Nc4ccc(C#CCCO)cc43)[C@@H](C(=O)Nc3nc4ccccc4s3)[C@H]12	x	x	n
C[C@@H]1CN([C@H](C)CO)C(=O)c2cccc(NC(=O)C3CC3)c2O[C@@H]1CN(C)Cc1ccc(C(F)(F)F)cc1	n	n	x
C[C@@H]1CN([C@H](C)CO)C(=O)c2cccc(NS(=O)(=O)c3cccs3)c2O[C@@H]1CN(C)Cc1ccc(C(=O)O)cc1	68	n	n
Cc1ccc(S(=O)(=O)Nc2cccc3c2O[C@@H](CN(C)Cc2ccc(-c4ccccc4)cc2)[C@@H](C)CN([C@@H](C)CO)C3=O)cc1	74	n	x
C[C@@H]1CCCCO[C@@H](CN(C)Cc2ccc(C(F)(F)F)cc2)[C@@H](C)CN([C@H](C)CO)C(=O)c2cc(NC(=O)NC3CCCCC3)ccc2O1	64.7	n	n
C[C@H]1CN([C@@H](C)CO)C(=O)c2cccc(NC(=O)Nc3ccc(C(F)(F)F)cc3)c2O[C@@H]1CN(C)Cc1ccc(C(F)(F)F)cc1	n	n	n
Cc1ccc(S(=O)(=O)Nc2ccc3c(c2)CC(=O)N([C@H](C)CO)C[C@@H](C)[C@@H](CN(C)Cc2ccc(C(F)(F)F)cc2)O3)cc1	61.0	n	x
COC(=O)CCCCCCC(=O)N/N=C/c1ccc([N+](=O)[O-])c(O)c1	n	n	n

Bioassay records from PubChem BioAssay.
